Here are results for nine compounds from ChEMBL document CHEMBL5252543, “Ester-prodrugs of ethambutol control its antibacterial activity and provide rapid screening for mycobacterial hydrolase activity” (2017).

Common to all, as to format: functional
Common to all, as to settings: 72 h, time 3 day

Experiment [1] relates to Mycolicibacterium smegmatis. The experiment in a line: Antimicrobial activity against Mycobacterium smegmatis assessed as bacterial growth inhibition measured after 3 days by multimode plate reader analysis. In outline: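 MIC99 in M. smegmatis broth. Compounds serially diluted in Middlebrook media, then diluted 1:1 with M. smegmatis in Middlebrook (final 25 μg/mL to 0.012 μg/mL). Plates grown 72 h at 37 °C, 225 rpm; growth read as A600.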

For experiment [2], the system named is Mycolicibacterium smegmatis. The experiment in a line: Antimicrobial activity against Mycobacterium smegmatis assessed as bacterial growth inhibition preincubated with PLE for 1 hr measured after 3 days by multimode plate reader analysis. In outline: (§1)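 MIC99 in M. smegmatis with esterase pretreatment. The highest-concentration sample (50 μg/mL) was preincubated 1 h at RT with pig liver esterase (0.1 mg/mL), alone or with PMSF (1 mM), before serial dilution and 1:1 mixing with M. smegmatis in Middlebrook (final 25 to 0.012 μg/mL). Growth read as A600 after 72 h at 37 °C, 225 rpm.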

Experiment [3] has as its system Mycolicibacterium smegmatis. The experiment in a line: Antimicrobial activity against Mycobacterium smegmatis assessed as bacterial growth inhibition preincubated with PLE and PMSF for 1 hr measured after 3 days by multimode plate reader analysis. An outline of the steps: as §1

The MIC99 is an inhibitory concentration at the 99% level, which refers to growth in some studies and to a panel of isolates in others. Consider `CC[C@@H](COC(=O)C(C)C)NCCN[C@@H](CC)COC(=O)C(C)C.Cl.Cl`, for which the figures for the MIC99 in experiment [1], in experiment [2] and in experiment [3] were 6.3 µg/mL, 0.39 µg/mL and 6.3 µg/mL, respectively.
On to `CC[C@@H](COC(=O)CC(C)C)NCCN[C@@H](CC)COC(=O)CC(C)C.Cl.Cl`, for which the figures for the MIC99 in experiment [1], in experiment [2] and in experiment [3] were 6.3 µg/mL, 0.2 µg/mL and 0.39 µg/mL, respectively.
The corresponding values for `CC[C@@H](CO)NCCN[C@@H](CC)CO.Cl.Cl` [ETHAMBUTOL HYDROCHLORIDE] are 0.098 µg/mL, 0.098 µg/mL and 0.098 µg/mL.
For `CCC(CC)C(=O)OC[C@H](CC)NCCN[C@@H](CC)COC(=O)C(CC)CC.Cl.Cl`, in that order: 1.6 µg/mL, 0.2 µg/mL and 0.78 µg/mL.
For `CC[C@@H](COC(=O)C(C)(C)C)NCCN[C@@H](CC)COC(=O)C(C)(C)C.Cl.Cl`, in that order: 6.3 µg/mL, 0.78 µg/mL and 6.3 µg/mL.
For the compound `CCC(=O)OC[C@H](CC)NCCN[C@@H](CC)COC(=O)CC.Cl.Cl`, the MIC99 in experiment [1], in experiment [2] and in experiment [3] was 0.78 µg/mL throughout.
On to `CC[C@@H](COC(=O)C1(C)CC1)NCCN[C@@H](CC)COC(=O)C1(C)CC1.Cl.Cl`, for which the values for the MIC99 in experiment [1], in experiment [2] and in experiment [3] were 13 µg/mL, 0.78 µg/mL and 25 µg/mL, respectively.
The corresponding values for `CC[C@@H](COC(=O)C1CCCC1)NCCN[C@@H](CC)COC(=O)C1CCCC1.Cl.Cl` are 6.3 µg/mL, 0.098 µg/mL and 1.6 µg/mL.
On to `CC[C@@H](COC(=O)C1CCC1)NCCN[C@@H](CC)COC(=O)C1CCC1.Cl.Cl`, for which the MIC99 stood at 3.1 µg/mL in experiment [1], 0.39 µg/mL in experiment [2] and 6.2 µg/mL in experiment [3].
